Blank lines part the entries; values can stand above or below the molecule they belong to. Active and inactive are the calls of the source. No cut-off for these calls is given here.
Legend:
Homo sapiens [1] = organism: Homo sapiens; experiment: Inhibition of LTB4-induced chemotaxis in human polymorphonuclear leukocytes at 0.01 to 10 nM incubated for 90 mins by Diff-Quick staining based densitometric analysis; format: functional, cell-based
In short: (§1)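 Human peripheral blood PMNL from healthy NSAID-free donors were isolated by Percoll and hypotonic lysis. Migration toward 10 nM LTB4 in RPMI/0.1% BSA was run in a 48-well microchamber with 5 μm polycarbonate filters, 2×10^6 cells/mL. Test agents at 0.01–10 nM or EtOH were added to both compartments. After 90 min at 37°C, migrated cells were stained and read by densitometry. Sextuplicates, 3–4 donors, normalized to negative controls.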

Mus musculus = experiment: Antiinflammatory activity in FVB mouse model of acute pulmonary inflammation assessed as reduction in number of infiltrating neutrophils in BAL fluid at 10 ng administered intratracheally with lipopolysaccharide measured at 24 hrs by FACS analysis; format: functional
In short: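 Female FVB mice, 7–8 weeks old, acclimated at least 5 days. Intratracheal challenge with 50 μL LPS (250 μg/mL in PBS) containing 10 ng test agent or vehicle (EtOH, 2% final). Controls received PBS with 2% EtOH. BAL collected 24 h later (three 0.6 ml PBS washes). Neutrophils counted by FACS as CD45+ F4/80− Ly6G^hi CD11b^hi, absolute numbers from counting tubes; mean ± SEM, n=3.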

[2] = Drug level in human HepG2 cells treated with 13 uM Protectin-D1 assessed as compound formation incubated for 4 hrs by RP-HPLC/MS analysis; format: ADME, cell-based; details: hepg2, 4 h
In short: (§2)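 HepG2 cells were kept in serum-free medium and incubated for 4 h with 13 μM NPD1 (final) or ethanol vehicle. Media were extracted and run on RP-HPLC with a linear ion trap ESI-MS, using full scans at m/z 100-1000. Peaks present only in NPD1 incubates were located from single-ion chromatograms. MS/MS spectra were collected and compared with those of synthetic standards.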

[3] = Drug excretion in healthy human urine by LC-MS/MS analysis; format: ADME, tissue-based; details: in vivo
[4] = Stability in human HepG2 cells at 0.52 uM up to 4 hrs by LC-MS/MS analysis; format: ADME, cell-based; details: hepg2, 4 h
In short: (§3)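 HepG2 cells in serum-free medium were incubated with 2.6 or 0.52 μM final NPD1 or LTE4. Medium was collected at 30 min, 1 h and 4 h, spiked with d4-LTB4 and d5-LTE4, SPE-extracted and quantified by LC-MS/MS SRM. Results are expressed as % of the amount measured at T0.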

[5] = Stability in human HepG2 cells at 2.6 uM up to 4 hrs by LC-MS/MS analysis; format: ADME, cell-based; details: hepg2, 4 h; in short: as §3
[6] = Drug metabolism in human HepG2 cells assessed as (5Z,8R,9E,11E,13Z,15S,17Z)-8,15-Dihydroxyicosa-5,9,11,13,17-pentaenoic Acid formation at 13 uM incubated for 4 hrs by RP-HPLC/MS analysis; format: ADME, cell-based; details: hepg2, 4 h; in short: as §2
[7] = Drug metabolism in human HepG2 cells assessed as 3Z,6R,7E,9E,11Z,13S,15Z)-6,13-Dihydroxyoctadeca-3,7,9,11,15-pentaenoic Acid formation at 13 uM after 24 hrs by LC-MS/MS analysis; format: ADME, cell-based; details: hepg2, 24 h
In short: (§4)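 Medium was spiked with d4-LTB4 internal standard, SPE-extracted, and quantified by RP-HPLC coupled to triple quadrupole SRM. Amounts are given as nmol per mg cell protein (Bradford) or as % of NPD1 at T0.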

Homo sapiens [8] = organism: Homo sapiens; experiment: Inhibition of LTB4-induced chemotaxis in human polymorphonuclear leukocytes incubated for 90 mins by Diff-Quick staining based densitometric analysis; format: functional, cell-based; in short: as §1
[9] = Drug metabolism in human HepG2 cells assessed as (5Z,8R,9E,11E,13Z,15S,17Z)-8,15-Dihydroxyicosa-5,9,11,13,17-pentaenoic Acid formation at 13 uM incubated for 4 hrs by tandem mass spectrometric analysis; format: ADME, cell-based; details: hepg2, 4 h; in short: as §2
[10] = Drug metabolism in human HepG2 cells assessed as 3Z,6R,7E,9E,11Z,13S,15Z)-6,13-Dihydroxyoctadeca-3,7,9,11,15-pentaenoic Acid formation at 13 uM incubated for 4 hrs by tandem mass spectrometric analysis; format: ADME, cell-based; details: hepg2, 4 h; in short: as §2
[11] = Drug metabolism in human HepG2 cells assessed as hexanor-NPD1 formation at 13 uM incubated for 4 hrs by RP-HPLC/MS analysis; format: ADME, cell-based; details: hepg2, 4 h; in short: as §2
[12] = Drug metabolism in human HepG2 cells assessed as 3Z,6R,7E,9E,11Z,13S,15Z)-6,13-Dihydroxyoctadeca-3,7,9,11,15-pentaenoic Acid formation at 13 uM after 30 mins by LC-MS/MS analysis; format: ADME, cell-based; details: hepg2, 0.5 h; in short: as §4
[13] = Drug metabolism in human HepG2 cells assessed as parent compound remaining level at 13 uM after 24 hrs by LC-MS/MS analysis relative to control; format: ADME, cell-based; details: read-out: Stability; in short: as §4
[14] = Drug metabolism in human HepG2 cells assessed as 22-OH-NPD1 formation at 13 uM incubated for 4 hrs by tandem mass spectrometric analysis; format: ADME, cell-based; details: hepg2, 4 h; in short: as §2
[15] = Drug metabolism in human HepG2 cells assessed as omega-hydroxylated dinor-NPD1 formation at 13 uM incubated for 4 hrs by RP-HPLC/MS analysis; format: ADME, cell-based; details: hepg2, 4 h; in short: as §2
[16] = Drug metabolism in human HepG2 cells at 0.52 uM measured at 30 mins by LC-MS/MS analysis; format: ADME, cell-based; details: read-out: Drug metabolism; in short: as §4
[17] = Drug level in healthy human urine assessed as drug recovery at 50 ng measured up to 24 hrs at room temperature in presence of BHT by LC-MS/MS analysis; format: ADME, tissue-based; details: urine of healthy humans, read-out: Drug recovery
[18] = Half life in human HepG2 cells at 0.52 uM by LC-MS/MS analysis; format: ADME, cell-based; in short: as §4
[19] = Drug excretion in healthy human urine assessed as 3Z,6R,7E,9E,11Z,13S,15Z)-6,13-Dihydroxyoctadeca-3,7,9,11,15-pentaenoic Acid formation by LC-MS/MS analysis; format: ADME, tissue-based; details: in vivo
[20] = Drug metabolism in human HepG2 cells assessed as (5Z,8R,9E,11E,13Z,15S,17Z)-8,15-Dihydroxyicosa-5,9,11,13,17-pentaenoic Acid formation at 13 uM after 30 mins by LC-MS/MS analysis; format: ADME, cell-based; details: hepg2, 0.5 h; in short: as §4
[21] = Drug excretion in healthy human urine assessed as (5Z,8R,9E,11E,13Z,15S,17Z)-8,15-Dihydroxyicosa-5,9,11,13,17-pentaenoic Acid formation by LC-MS/MS analysis; format: ADME, tissue-based; details: in vivo
[22] = Half life in human HepG2 cells at 2.6 uM by LC-MS/MS analysis; format: ADME, cell-based; in short: as §4
[23] = Drug metabolism in human HepG2 cells treated with 13 uM Protectin-D1 assessed as compound formation incubated for 4 hrs by tandem mass spectrometric analysis; format: ADME, cell-based; details: hepg2, 4 h; in short: as §2
[24] = Drug metabolism in human HepG2 cells assessed as 3Z,6R,7E,9E,11Z,13S,15Z)-6,13-Dihydroxyoctadeca-3,7,9,11,15-pentaenoic Acid formation at 13 uM incubated for 4 hrs by RP-HPLC/MS analysis; format: ADME, cell-based; details: hepg2, 4 h; in short: as §2
[25] = Drug metabolism in human HepG2 cells assessed as (5Z,8R,9E,11E,13Z,15S,17Z)-8,15-Dihydroxyicosa-5,9,11,13,17-pentaenoic Acid formation at 13 uM up to 8 hrs by LC-MS/MS analysis; format: ADME, cell-based; details: hepg2, 8 h; in short: as §4
[26] = Drug metabolism in human HepG2 cells assessed as 22-OH-NPD1 formation at 13 uM incubated for 4 hrs by RP-HPLC/MS analysis; format: ADME, cell-based; details: hepg2, 4 h; in short: as §2
[27] = Half life in human HepG2 cells at 13 uM by LC-MS/MS analysis; format: ADME, cell-based; in short: as §4
[28] = Drug metabolism in human HepG2 cells assessed as Tmax for 3Z,6R,7E,9E,11Z,13S,15Z)-6,13-Dihydroxyoctadeca-3,7,9,11,15-pentaenoic Acid formation at 0.52 uM by LC-MS/MS analysis; format: ADME, cell-based; details: hepg2, 0.52 µM; in short: as §4
[29] = Drug metabolism in human HepG2 cells assessed as Tmax for 3Z,6R,7E,9E,11Z,13S,15Z)-6,13-Dihydroxyoctadeca-3,7,9,11,15-pentaenoic Acid formation at 2.6 uM by LC-MS/MS analysis; format: ADME, cell-based; details: hepg2, 2.6 µM; in short: as §4
[30] = Drug metabolism in human HepG2 cells assessed as (5Z,8R,9E,11E,13Z,15S,17Z)-8,15-Dihydroxyicosa-5,9,11,13,17-pentaenoic Acid formation at 13 uM after 24 hrs by LC-MS/MS analysis; format: ADME, cell-based; details: hepg2, 24 h; in short: as §4
[31] = Drug metabolism in human HepG2 cells assessed as 3Z,6R,7E,9E,11Z,13S,15Z)-6,13-Dihydroxyoctadeca-3,7,9,11,15-pentaenoic Acid formation at 13 uM up to 24 hrs by LC-MS/MS analysis; format: ADME, cell-based; details: hepg2, 24 h; in short: as §4

Drug excretion [3]: Metabolite_Detected | Stability [4]: Stable | Stability [5]: Stable
Compound: CCCCC/C=C\C\C=C/C=C/C=C/[C@@H](SC[C@H](N)C(=O)O)[C@@H](O)CCCC(=O)O [LEUKOTRIEN E4]

Drug metabolism [31]: Metabolite_Detected | remaining at 24 h, 13 µM [13]: < 0.1% | Drug uptake [2]: Active
Compound: CC/C=C\C[C@H](O)\C=C/C=C/C=C/[C@H](O)C/C=C\CCCC(=O)O
inhibition (Homo sapiens [1]): inactive

Second part, the molecule before the results:

Compound: CC/C=C\C[C@H](O)\C=C/C=C/C=C/[C@H](O)C/C=C\CC(=O)O
inhibition (Homo sapiens [1]): Active | inhibition (INH) (Mus musculus): 20% | Drug uptake [2]: Active

Compound: O=C(O)CC/C=C\C/C=C\C[C@@H](O)/C=C/C=C/C=C\[C@@H](O)C/C=C\CCO
Drug uptake [2]: Active

Compound: CC/C=C\C[C@H](O)\C=C/C=C/C=C/[C@H](O)C/C=C\C/C=C\CCC(=O)O
Drug metabolism [6]: Metabolite_Detected | Drug metabolism [7]: Metabolite_Detected | inhibition (Homo sapiens [8]): Dose-dependent effect | Drug excretion [3]: Metabolite_Notdetected | Drug metabolism [9]: Metabolite_Detected | Drug metabolism [10]: Metabolite_Detected | Drug metabolism [11]: Metabolite_Detected | Drug metabolism [12]: Metabolite_Detected | remaining at 24 h, 13 µM [13]: 0% | Drug metabolism [14]: Metabolite_Detected | Drug metabolism [15]: Metabolite_Detected | metabolised at 0.5 h, 0.52 µM [16]: > 50% | remaining at 24 h, 50 ng [17]: 106% | half-life at 0.52 µM [18]: 30 min | Drug excretion [19]: Metabolite_Notdetected | Drug metabolism [20]: Metabolite_Detected | Drug excretion [21]: Metabolite_Notdetected | half-life at 2.6 µM [22]: 60 min | Drug uptake [23]: Active | Drug metabolism [24]: Metabolite_Detected | Drug metabolism [25]: Metabolite_Detected | Drug metabolism [26]: Metabolite_Detected | half-life at 13 µM [27]: > 240 min | Tmax [28]: 4 h | Tmax [29]: 4 h | Drug metabolism [30]: Metabolite_Notdetected
